Assays:
[1] = system: Human alphaherpesvirus 3; test: Antiviral activity against Varicella zoster virus assessed as inhibition of viral replication; type: functional, organism-based
[2] = system: SARS-CoV-2; test: Antiviral activity against SARS COV-2 infected in monkey vero cells assessed as reduction in virus-induced cytopathic effect preincubated with virus for 1 hr followed by cell infection and measured after 5 days by microscopic analysis; type: functional, organism-based; details: Severe acute respiratory syndrome coronavirus 2, Vero
[3] = system: Vero; test: Cytotoxicity in African green monkey Vero cells assessed as reduction in cell viability measured after 5 days by resazurin dye based assay; details: chlorocebus sabaeus, vero, 120 h; time 5 day
In short: (§1)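 Cells (about 10⁵/well, 5% FBS) were added to two-fold compound dilutions (eight concentrations from 100 μM; DMSO control) and held 5 days at 36.5 °C in CO2. Medium was then replaced with resazurin (25 μg/mL) for 4 h and stopped with SDS. Fluorescence was read at Ex 525 / Em 580–640 nm, with background wells without resazurin subtracted. Done in two replicates; CC50 calculated.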

[4] = Selectivity index, ratio of CC50 for pig PEK cells to EC50 for Antiviral activity against Powassan virus infected in pig PEK cells; type: toxicity, cell-based; details: read-out: Ratio CC50/EC50
[5] = system: Powassan virus; test: Antiviral activity against Powassan virus infected in pig PEK cells assessed as reduction in virus plaque formation preincubated with virus for 1 hr followed by cell infection and measured after 1 hr by crystal violet staining based assay; type: functional, organism-based
[6] = system: Human betaherpesvirus 5; test: Antiviral activity against Human cytomegalovirus AD169; type: functional, organism-based; details: Human betaherpesvirus 5, AD169
In short: (§2)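 Confluent HEL cultures received 100 CCID50 or 20 PFU of virus, with 2 h adsorption before inoculum removal. Cells were then incubated with compound from 100 μM downward. Cytopathicity or plaques were scored once untreated infected controls reached completion.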

[7] = system: Human alphaherpesvirus 3; test: Antiviral activity against thymidine kinase deficient Varicella zoster virus; type: functional, organism-based; in short: as §2
[8] = Selectivity index, ratio of CC50 for African green monkey Vero cells to EC50 for Antiviral activity against Chikungunya virus infected in African green monkey Vero cells; type: toxicity; details: read-out: Ratio CC50/EC50
[9] = system: HEp-2; test: Cytotoxicity in human Hep2 cells assessed as reduction in cell viability measured after 3 days by beckman coulter counting method; type: functional; details: HEp-2, 72 h, time 3 day
In short: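 Hep2 cells seeded at 5 × 10³ cells/well and allowed to grow 24 h, then exposed to compound dilutions starting at 100 μM for 3 days at 37 °C. Cell number measured by Coulter counter.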

[10] = Selectivity index, ratio of CC50 for pig PEK cells to EC50 for Antiviral activity against Tick-borne virus encephalitis infected in pig PEK cells; type: toxicity, cell-based; details: read-out: Ratio CC50/EC50
[11] = system: Tick-borne encephalitis virus; test: Antiviral activity against Tick-borne encephalitis virus infected in pig PEK cells assessed as reduction in virus plaque formation preincubated with virus for 1 hr followed by cell infection and measured after 1 hr by crystal violet staining based assay; type: functional, organism-based
[12] = Selectivity index, ratio of CC50 for human HEL cells to EC50 for antiviral activity against thymidine kinase positive Varicella zoster virus; type: toxicity; details: read-out: Ratio CC50/EC50
[13] = Cytotoxicity in pig PEK cells assessed as reduction in cell viability measured after 5 days by resazurin dye based assay; parameters: species or system Sus scrofa, Kidney; details: 120 h, time 5 day; in short: as §1
[14] = system: Influenza A virus; test: Antiviral activity against Influenza A virus (H1N1) infected in MDCK cells assessed as reduction in cytopathic effect preincubated with cells for 1 hrs followed by viral addition and measured after 24 hrs by Reed-Muench method; type: functional, organism-based
In short: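 MDCK monolayers were pre-incubated 1 h at 37 °C with 3-fold compound dilutions (from 2 mg/mL DMSO stock), then infected at MOI 1 for 24 h. Supernatant yield was titrated by 10-fold dilutions on fresh MDCK for 72 h. Titre was read by hemagglutination with 1% chicken erythrocytes and calculated by Reed-Muench as TID50 per 100 μL.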

[15] = system: MDCK; test: Cytotoxicity in dog MDCK cells assessed as reduction in cell viability measured after 3 days by beckman coulter counting method; type: cell-based, Canis lupus familiaris; details: mdck, 72 h, time 3 day
In short: (§3)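 Cells were seeded at 5 × 10³/well, grown 24 h, then exposed to compound from 100 μM downward for 3 days at 37 °C. Cell number was counted with a Coulter counter.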

[16] = system: Human betaherpesvirus 5; test: Antiviral activity against Human cytomegalovirus Davis; type: functional, organism-based; details: Human betaherpesvirus 5, Davis; in short: as §2
[17] = system: Respiratory syncytial virus; test: Antiviral activity against Respiratory syncytial virus assessed as reduction in virus-induced cytopathic effect by MTS assay; type: functional, organism-based; details: human respiratory syncytial virus
[18] = Selectivity index, ratio of CC50 for human HEL cells to EC50 for antiviral activity against thymidine kinase deficient Varicella zoster virus; type: toxicity; details: read-out: Ratio CC50/EC50
[19] = system: Chikungunya virus; test: Antiviral activity against Chikungunya virus infected in African green monkey Vero cells assessed as reduction in virus plaque formation preincubated with virus for 1 hr followed by cell infection and measured after 1 hr by crystal violet staining based assay; type: functional, organism-based
[20] = system: HEL; test: Cytotoxicity against human HEL cells assessed as reduction in cell viability measured after 3 days by beckman coulter counting method; type: cell-based; details: 72 h, time 3 day; in short: as §3
[21] = system: Human alphaherpesvirus 3; test: Antiviral activity against thymidine kinase positive Varicella zoster virus; type: functional, organism-based; in short: as §2
[22] = system: Omsk hemorrhagic fever virus; test: Antiviral activity against Omsk hemorrhagic fever virus infected in pig PEK cells assessed as reduction in virus plaque formation preincubated with virus for 1 hr followed by cell infection and measured after 1 hr by crystal violet staining based assay; type: functional, organism-based
[23] = Selectivity index, ratio of CC50 for pig PEK cells to EC50 for Antiviral activity against Omsk hemorrhagic fever virus infected in pig PEK cells; type: toxicity, cell-based; details: read-out: Ratio CC50/EC50

Question: For `CCCCCCCc1cc2cn([C@H]3C[C@H](O)[C@@H](CO)O3)c(=O)nc2o1`, which EC50 [1] is on record?
Answer: 0.027 µM

Question: With `NCCOc1cccc2c1Nc1nc(=O)n([C@H]3C[C@H](O)[C@@H](CO)O3)cc1O2` as the molecule, how does the EC50 [2] read?
Answer: 1.12 µM

Question: And the CC50 [3]?
Answer: 1.81 µM

Question: For `COc1ccc(C(OC[C@H]2O[C@@H](n3cc4c(nc3=O)Nc3ccccc3O4)[C@H](OC)[C@@H]2O)(c2ccccc2)c2ccc(OC)cc2)cc1`, which EC50 [2] is on record?
Answer: 12.4 µM

Question: What about the CC50 [3] of the same molecule?
Answer: 26.5 µM

Question: What does the source list for `CCCCCCCCCOc1ccc2c(c1)Nc1nc(=O)n([C@H]3C[C@H](O)[C@@H](CO)O3)cc1O2`?
Answer: selectivity ratio [4]: > 13; EC50 [5]: 7.7 µM; EC50 [6]: > 100 µM; EC50 [7]: 14.2 µM; selectivity ratio [8]: > 13; EC50 [2]: > 100 µM; CC50 [9]: > 100 µM; selectivity ratio [10]: > 18; CC50 [3]: > 100 µM; EC50 [11]: 5.3 µM; selectivity ratio [12]: > 500; CC50 [13]: > 100 µM; EC50 [14]: > 40 µM; CC50 [15]: > 100 µM; EC50 [16]: > 100 µM; EC50 [17]: > 100 µM; selectivity ratio [18]: > 8; EC50 [19]: 7.4 µM; CC50 [20]: > 100 µM; EC50 [21]: 0.2 µM

Question: Which EC50 [2] does the source give for `CO[C@@H]1[C@H](O)[C@@H](CO)O[C@H]1n1cc2c(nc1=O)Nc1ccccc1O2` here?
Answer: > 100 µM

Question: What about the CC50 [3] of the same molecule?
Answer: > 100 µM

Question: With `COc1ccc(C(OC[C@H]2O[C@@H](n3cc4c(nc3=O)Nc3ccccc3O4)[C@H](O)[C@@H]2O)(c2ccccc2)c2ccc(OC)cc2)cc1` as the molecule, how does the EC50 [2] read?
Answer: 11.5 µM

Question: What about the CC50 [3] of the same molecule?
Answer: 15.9 µM

Question: Which EC50 [22] does the source give for `O=c1nc2c(cn1COCCO)Oc1ccccc1N2` here?
Answer: 7.2 µM

Question: And the EC50 [5]?
Answer: > 50 µM

Question: What about the EC50 [6] of the same molecule?
Answer: > 100 µM

Question: And the selectivity ratio [23]?
Answer: > 13

Question: And the EC50 [7]?
Answer: > 100 µM

Question: And the selectivity ratio [8]?
Answer: > 3

Question: And the EC50 [2]?
Answer: > 100 µM

Question: And the CC50 [9]?
Answer: > 100 µM

Question: And the selectivity ratio [10]?
Answer: > 4

Question: What about the CC50 [3] of the same molecule?
Answer: > 100 µM

Question: What about the EC50 [11] of the same molecule?
Answer: 23.6 µM

Question: What about the CC50 [13] of the same molecule?
Answer: > 100 µM

Question: What about the EC50 [14] of the same molecule?
Answer: 25 µM

Question: And the CC50 [15]?
Answer: > 100 µM

Question: What about the EC50 [16] of the same molecule?
Answer: > 100 µM

Question: What about the EC50 [17] of the same molecule?
Answer: > 100 µM

Question: And the EC50 [19]?
Answer: 28 µM

Question: And the CC50 [20]?
Answer: > 100 µM

Question: And the EC50 [21]?
Answer: > 100 µM

Question: Which EC50 [2] does the source give for `COc1ccc(C(OC[C@H]2O[C@@H](n3cc4c(nc3=O)Nc3c(OCCN)cccc3O4)C[C@@H]2O)(c2ccccc2)c2ccc(OC)cc2)cc1` here?
Answer: > 100 µM

Question: What about the CC50 [3] of the same molecule?
Answer: > 100 µM

Question: For `Nc1onc(C(=O)OCC23CC4CC(CC(C4)C2)C3)c1CCc1ccccc1`, which EC50 [22] is on record?
Answer: 15 µM

Question: And the EC50 [5]?
Answer: 15 µM

Question: What about the EC50 [11] of the same molecule?
Answer: 4 µM

Question: What about the CC50 [13] of the same molecule?
Answer: > 100 µM

Question: Which EC50 [2] does the source give for `NOCN1c2ccccc2Oc2cn([C@H]3C[C@H](O)[C@@H](CO)O3)c(=O)nc21` here?
Answer: > 100 µM

Question: What about the CC50 [3] of the same molecule?
Answer: > 100 µM

Question: For `CCCCCCCCCOc1ccc2c(c1)Nc1nc(=O)n(COCCO)cc1O2`, which EC50 [6] is on record?
Answer: > 100 µM

Question: And the EC50 [7]?
Answer: > 100 µM

Question: What about the EC50 [2] of the same molecule?
Answer: > 100 µM

Question: And the EC50 [14]?
Answer: > 100 µM

Question: And the CC50 [15]?
Answer: > 100 µM

Question: What about the EC50 [16] of the same molecule?
Answer: > 100 µM

Question: And the CC50 [20]?
Answer: > 100 µM

Question: What about the EC50 [21] of the same molecule?
Answer: > 100 µM

Question: With `O=c1nc2c(cn1[C@@H]1O[C@H](CO)[C@@H](O)[C@H]1O)Oc1ccccc1N2` as the molecule, how does the EC50 [2] read?
Answer: > 100 µM

Question: What about the CC50 [3] of the same molecule?
Answer: > 100 µM

Question: Which EC50 [2] does the source give for `NCCOc1cccc2c1Nc1nc(=O)n([C@@H]3O[C@H](CO)[C@@H](O)[C@H]3O)cc1O2` here?
Answer: 2.52 µM

Question: What about the CC50 [3] of the same molecule?
Answer: 2.92 µM
